Test results reported in ChEMBL document CHEMBL1127072, “Discovery and synthesis of methyl 2,5-dimethyl-4-[2- (phenylmethyl)benzoyl]-1H-pyrrole-3-carboxylate (FPL 64176) and analogues: the first examples of a new class of calcium channel activator” (J Med Chem, 1993).

What was measured:
Cavia porcellus [1] = species on record: Cavia porcellus; assay: Tested for the force increase in guinea pig atria; assay type: functional
Procedure, shortened: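 Inotropic activity was measured on guinea pig atria paced at 1 Hz. EC50 is the concentration that raises developed tension to 50% of the isoprenaline maximum.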

Cavia porcellus [2] = species on record: Cavia porcellus; assay: Tested for the force value required to increase developed tension to 50% of the isoprenaline maximum at 10 uM; assay type: functional
GH3 [3] = assay: Tested for 45 [Ca2+] uptake in rat pituitary growth hormone3 (GH3) cells; assay type: functional, cell-based
Procedure, shortened: (§1)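 ⁴⁵Ca²⁺ uptake into rat pituitary GH3 cells depolarized with 50 mM K⁺, used as the measure of channel activation. EC50 is the test concentration producing 50% of the maximal uptake obtained with Bay K 8644.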

GH3 [4] = assay: Tested for the 50% of the maximal [Ca2+] uptake produced by Bay K 8644 at 1 uM in rats; assay type: functional, Rattus norvegicus
GH3 [5] = assay: Tested for the increase in [Ca2+] uptake into rat pituitary growth hormone3 (GH3) cells; assay type: functional, cell-based; procedure, shortened: as §1
GH3 [6] = assay: Tested for the increase in [Ca2+] uptake into rat pituitary growth hormone3 (GH3) cells at 10 uM; assay type: functional; conditions: read-out: Inhibition
Procedure, shortened: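 Rat pituitary GH3 cells were depolarized with 50 mM K⁺ and ⁴⁵Ca²⁺ uptake was measured at a single 10 µM test concentration. Response is expressed relative to the maximal uptake produced by Bay K 8644.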

Cavia porcellus [7] = species on record: Cavia porcellus; assay: Tested for the force increase in guinea pig atria at 100 uM; assay type: functional; conditions: read-out: Inhibition
Procedure, shortened: (§2)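 Guinea pig atria paced at 1 Hz, with developed tension recorded at a single test concentration (10, 30 or 100 µM). The increase is given as a percentage of the isoprenaline maximum.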

Cavia porcellus [8] = species on record: Cavia porcellus; assay: Tested for the force increase in guinea pig atria at 10 uM; assay type: functional; procedure, shortened: as §2
GH3 [9] = assay: Tested for the inhibition of [Ca2+] uptake into rat pituitary growth hormone3 (GH3) cells at 10 uM; assay type: functional
Cavia porcellus [10] = species on record: Cavia porcellus; assay: Tested for the force increase in guinea pig atria at 30 uM; assay type: functional; procedure, shortened: as §2
Cavia porcellus [11] = species on record: Cavia porcellus; assay: Tested for the force value required to increase developed tension to 50% of the isoprenaline maximum at 0.3 uM; assay type: functional
GH3 [12] = assay: Tested for the 50% of the maximal [Ca2+] uptake produced by Bay K 8644 at 10 uM in rats; assay type: functional, Rattus norvegicus

Compound | EC50 (Cavia porcellus [1]) | EC50 (GH3 [5]) | other results
COC(=O)C1=C(C)NC(C)=C([N+](=O)[O-])C1c1ccccc1C(F)(F)F (centres undefined) | 1.95 µM | – | Max (Cavia porcellus [2]): 61%; EC50 (GH3 [3]): 0.015 µM; Max (GH3 [4]): 100%
COC(=O)c1c(C)[nH]c(C)c1C(=O)c1ccccc1C | 9.47 µM | 3.6 µM | –
COC(=O)c1c(C)[nH]c(C)c1C(=O)c1ccccc1[N+](=O)[O-] | – | – | Ca2+ uptake increase (% of Bay K 8644 maximum) at 10 µM (GH3 [6]): 0%; Atrial force increase (% of isoprenaline maximum) at 100 µM (Cavia porcellus [7]): 17%
COC(=O)c1c(C)[nH]c(C)c1C(=O)c1ccccc1F | 70 µM | 1.3 µM | –
COC(=O)c1c(C(=O)c2ccccc2Cc2ccccc2)c[nH]c1C | 0.46 µM | 0.42 µM | –
COC(=O)c1c(C)[nH]c(C)c1C(=O)c1c(Cl)cccc1Cl | – | – | Ca2+ uptake increase (% of Bay K 8644 maximum) at 10 µM (GH3 [6]): 0%; Atrial force increase (% of isoprenaline maximum) at 100 µM (Cavia porcellus [7]): 0%
COC(=O)c1c(C)[nH]c(C)c1C(=O)c1ccccc1I | 5.9 µM | 3.4 µM | –
COC(=O)c1c(C)[nH]c(C)c1C(=O)c1cc(Cl)ccc1Cl | 3.98 µM | 0.6 µM | –
COC(=O)c1c(C)[nH]c(C)c1C(=O)c1ccc(Cl)cc1Cl | – | – | Ca2+ uptake increase (% of Bay K 8644 maximum) at 10 µM (GH3 [6]): 0%; inhibition at 10 µM (Cavia porcellus [8]): 40%
COC(=O)c1c(C)[nH]c(C)c1C(=O)c1ccccc1OC(=O)c1ccccc1O | 3.8 µM | 0.5 µM | –
COC(=O)c1c(C)[nH]c(C)c1C(=O)c1ccccc1 | 21.9 µM | 5.4 µM | –
COC(=O)c1c(C)[nH]c(C)c1C(=O)c1cccc(Cl)c1Cl | – | – | inhibition at 10 µM (GH3 [9]): 0%; inhibition at 30 µM (Cavia porcellus [10]): 18%
COC(=O)c1c(C)[nH]c(C)c1C(=O)c1ccccc1OC | – | – | Ca2+ uptake increase (% of Bay K 8644 maximum) at 10 µM (GH3 [6]): 0%; Atrial force increase (% of isoprenaline maximum) at 100 µM (Cavia porcellus [7]): 44%
COC(=O)c1c[nH]cc1C(=O)c1ccccc1Cc1ccccc1 | 2.1 µM | 6.2 µM | –
COC(=O)c1c(C)[nH]c(C)c1C(=O)c1ccccc1Cl | 14 µM | 3.3 µM | –
COC(=O)c1c(C)[nH]c(C)c1C(=O)c1ccccc1C(F)(F)F | 4.84 µM | 4.3 µM | –
COC(=O)c1c(C)[nH]c(C)c1C(=O)c1ccccc1Cc1ccccc1 | 0.049 µM | – | Max (Cavia porcellus [11]): 105%; EC50 (GH3 [3]): 0.016 µM; Max (GH3 [12]): 383%
COC(=O)c1c[nH]c(C)c1C(=O)c1ccccc1Cc1ccccc1 | 0.144 µM | 0.089 µM | –
COC(=O)c1ccccc1C(=O)c1c(C)[nH]c(C)c1C(=O)OC | – | – | Ca2+ uptake increase (% of Bay K 8644 maximum) at 10 µM (GH3 [6]): 0%; Atrial force increase (% of isoprenaline maximum) at 100 µM (Cavia porcellus [7]): 16%
COC(=O)c1c(C)[nH]c(C)c1C(=O)c1ccccc1Br | 8.95 µM | 2.4 µM | –
